Assay outcomes (PubChem BioAssay)
Only some compounds are listed: those with a hit (about 2.6% of all), similar ones and a draw of the others.
SENP8 block-1 – blocks human SENP8 cleavage of Nedd8 substrate. AID 602440. Q96LD8. inhibition, % at 20 µM. recombinant SENP8, Nedd8 substrate fluorescence. 360,000 compounds, 0.64% hits; in the data active = inhibition mostly above about 40%, no sharp cut-off; inactive = mostly below about 27%
UCH37 DUB inh – blocks the human deubiquitinase UCH37; Q9Y5K5; purified proteasome/UCH37, Ub-AMC cleavage fluorescence; inhibition, % (no concentration beside the values); 330,000 compounds, 0.33% hits;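 active = mean inhibition over replicate wells above about 20%, limit read from the data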;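 also: 0% = compound-free wells with enzyme and 100% = wells lacking proteasome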
Target sequence (Q9Y5K5 whole entry, looked up): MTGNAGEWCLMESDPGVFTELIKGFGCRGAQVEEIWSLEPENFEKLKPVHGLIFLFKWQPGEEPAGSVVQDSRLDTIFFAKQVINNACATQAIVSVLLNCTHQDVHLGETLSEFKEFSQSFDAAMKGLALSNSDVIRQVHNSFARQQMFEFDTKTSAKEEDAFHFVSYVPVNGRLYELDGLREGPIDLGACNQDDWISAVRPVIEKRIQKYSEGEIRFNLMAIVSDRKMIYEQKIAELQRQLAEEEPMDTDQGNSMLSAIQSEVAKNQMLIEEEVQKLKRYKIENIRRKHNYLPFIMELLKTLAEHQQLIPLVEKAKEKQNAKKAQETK
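assay system = human UCH37 enzyme supplied as purified proteasome complex | amount = proteasome at 0.15 nM in the dispensed enzyme solution | schedule = 30 min compound-proteasome preincubation then 25 min substrate reaction, room temperature | measured by = fluorescence, ex 355 nm, em 460 nm | benchmarks = no-proteasome wells (full inhibition) and compound-free wells (no inhibition)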
SENP1 FRET inh – inhibitors of human SENP1 SUMO protease catalytic domain. Q9P0U3. recombinant SENP1 catalytic domain, CyPet-SUMO1-YPet FRET cleavage. inhibition, % at 10 µM. 360,000 compounds, 0.21% hits. AID 624204;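 active = inhibition at least 30% at 10 µM, raw YFP signal under a set limit, fluorescence ratio 0.5 to 1.5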;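 also: 0% = enzyme with DMSO and 100% = no enzyme wells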
Target sequence (Q9P0U3 419-644 limits assumed): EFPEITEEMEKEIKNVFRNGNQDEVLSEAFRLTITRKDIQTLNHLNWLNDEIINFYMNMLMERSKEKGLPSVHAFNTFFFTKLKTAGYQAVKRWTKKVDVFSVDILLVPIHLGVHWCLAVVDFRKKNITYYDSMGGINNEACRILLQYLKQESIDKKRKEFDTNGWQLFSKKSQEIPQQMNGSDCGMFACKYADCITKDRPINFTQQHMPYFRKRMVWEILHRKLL
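Assay system: hSENP1 catalytic domain, recombinant. Amount: SENP1 enzyme, 20 pM final. Schedule: 50 min reaction, RT, dark. Technique: FRET, CFP and YFP emission. Control set: no-enzyme wells low, DMSO-plus-enzyme wells high control.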
SENP8 block-2 – blocks the human protease SENP8; purified SENP8, Z-RLRGG-aminoluciferin cleavage, luminescence; inhibition, % at 10 µM; 330,000 compounds, 1.2% hits; AID 2540; in the data active = inhibition above about 50%
SENP7 inh – inhibitors of human SENP7 protease. Q9BQF6. inhibition, % at 5 µM. 330,000 compounds, 1.5% hits. recombinant SENP7, Z-RLRGG-aminoluciferin luminescence, 40 min;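 active = inhibition above about 50% at the single test dose, limit read from the data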;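 also: plate controls were DMSO with enzyme for no effect and no enzyme buffer wells for full effect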
SENP6 inh – SENP6 protease inhibition. Q9GZR1. Recombinant SENP6 catalytic domain, aminoluciferin luminescence. AID 2599. 330,000 compounds, 1.8% hits. inhibition, % at 10 µM;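 active = inhibition above about 50% at the single tested dose, limit read from the data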;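 also: plate controls were DMSO wells with enzyme for no effect and DMSO wells lacking enzyme for full effect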
SENP8 conf – human SENP8 inhibition, confirmed. shares compounds with SENP7 inh. Recombinant SENP8, Z-RLRGG-aminoluciferin luminescence, 60 min. inhibition, % at 12.5 µM. 6,200 compounds, 40% hits;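 active = mean inhibition across replicates above about 50%, limit read from the data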
SENP6 conf – confirmation of human SENP6 protease inhibitors; AID 488915; shares compounds with SENP7 inh; inhibition, % at 12.5 µM; 6,200 compounds, 58% hits; recombinant SENP6, Z-RLRGG-aminoluciferin luminescence
SENP7 confirm – confirmation of human SENP7 protease inhibitors; shares compounds with SENP7 inh; recombinant SENP7, Z-RLRGG-aminoluciferin luminescence, 40 min; inhibition, % at 12.5 µM; 6,200 compounds, 69% hits; AID 488917
Casp3 select – caspase-3 inhibition (SENP selectivity assay); inhibition, % at 12.5 µM; AID 488918; 6,200 compounds, 60% hits; shares compounds with SENP7 inh; purified caspase-3, Z-DEVD-aminoluciferin luminescence, 60 min;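 active = mean inhibition above about 50%, limit read from the data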;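 also: plate controls were enzyme with DMSO for no effect and wells without caspase-3 for full effect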
Target sequence (P42574 28-227 limits assumed): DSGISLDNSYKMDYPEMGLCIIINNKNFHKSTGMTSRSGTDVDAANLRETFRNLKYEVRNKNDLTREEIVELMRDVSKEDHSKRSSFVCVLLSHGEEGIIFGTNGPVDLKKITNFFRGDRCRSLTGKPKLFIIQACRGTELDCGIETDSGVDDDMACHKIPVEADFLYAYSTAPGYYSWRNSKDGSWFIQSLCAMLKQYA
Luc interf – luminescence interference (SENP counter-screen) | inhibition, % at 12.5 µM | AID 488919 | Pre-incubated SENP8/Z-RLRGG-aminoluciferin, luciferase luminescence interference | 6,200 compounds, 39% hits | shares compounds with SENP7 inh;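 active = mean inhibition above about 50% when retested at one dose, limit read from the data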;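 also: plate controls were DMSO wells with completed reaction for no effect and substrate without enzyme for full effect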
* hit, by the source's call; i = inactive; . = no result shown.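 The calls were made as follows, unless noted: active = mean inhibition above about 50% in the one-dose retest (limit read from the data); inactive = the rest.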

SMILES	SENP8 block-1	UCH37 DUB inh	SENP1 FRET inh	SENP8 block-2	SENP7 inh	SENP6 inh	SENP8 conf	SENP6 conf	SENP7 confirm	Casp3 select	Luc interf
Fc1ccc(NC(=S)Nc2cccc3ccccc23)cc1F	-388.0	3.3	-8.1	48.2	20.5	62.4*	10.7	5.9	15.5	10.9	9.4
Cc1ccc(C(=O)Nc2ccc3c(c2)OCCO3)c(Cl)c1	10.0	3.6	2.2	78.0*	84.7*	89.1*	81.4*	78.6*	93.7*	86.8*	81.8*
CS(=O)(=O)N(CC(=O)NCC1CCCO1)c1ccc(Cl)c(Cl)c1 (stereo not drawn)	9.3	-2.5	-2.0	-6.2	-9.3	-0.8	.	.	.	.	.
Cc1noc(C)c1C(=O)Nc1ccc2ccccc2c1	-1.4	1.2	0.7	-4.6	8.0	-0.3	.	.	.	.	.
CSc1ccc(/C=C/C(=O)NC(=O)c2ccccc2O)cc1	-392.0	-2.5	-7.8	79.0*	48.3	92.8*	21.7	15.3	10.3	4.8	17.7
O=C(N=c1nc2ccccn2s1)c1ccccc1	-6.0	2.5	2.9	58.8*	95.6*	94.0*	54.4*	59.4*	65.5*	53.8*	26.0
COc1ccccc1C(=O)NN=C(C)CC(=O)Nc1ccccn1	.	0.5	.	.	.	.	.	.	.	.	.
O=C(CSc1nnc(SCc2ccc(Cl)cc2)s1)NN=Cc1ccccc1C(=O)O	.	3.2	.	.	.	.	.	.	.	.	.
COc1ccc(Cl)cc1-c1nc(-c2ccc(Br)o2)no1	-13.4	-1.5	-1.2	-0.7	1.7	-24.2	.	.	.	.	.
CN1CCN(C(=O)CSc2cc(=O)n(C)c3ccccc23)CC1	-11.9	-0.9	0.5	-8.8	3.8	-6.2	.	.	.	.	.
CC(=NNC(=O)c1ccc(N(C)C)cc1)c1ccc(C)c(C)c1	.	5.3	.	.	.	.	.	.	.	.	.
Nc1ccc2oc(-c3ccc4nc[nH]c4c3)nc2c1	-321.1	-65.3	-36.0	30.3	58.1*	67.1*	53.9*	55.1*	86.2*	79.6*	50.1*
COC(=O)CCC(=O)OC1(C)C(=O)C2=CN(CCCCO)C(c3ccc(OC)cc3)=CC2=C(Br)C1=O (stereo not drawn)	.	.	.	8.1	13.4	46.6	.	.	.	.	.
O=C(Nc1ccc([N+](=O)[O-])cc1)Nc1ccon1	14.9	2.9	-0.4	-10.7	1.4	0.0	.	.	.	.	.
Cc1ccc(C)c(NC(=O)c2cc3ccccc3o2)c1	10.6	-1.0	1.0	26.1	53.3*	40.0	52.2*	48.9	77.7*	58.2*	30.6
Clc1ccc(-c2nsc(N3CCOCC3)n2)c(Cl)c1	10.8	1.4	0.8	64.9*	68.2*	77.1*	66.3*	64.3*	88.8*	71.8*	49.4
CC(CC(=O)Nc1cc(Cl)ccc1Cl)=NNC(N)=S	.	1.3	.	.	.	.	.	.	.	.	.
Nc1nc2ccccc2n1C(=O)c1ccco1	-1.6	.	-0.6	.	.	.	.	.	.	.	.
Cc1ccc(-n2c(C)cc(-c3csc(N)n3)c2C)cc1	4.5	-0.1	0.3	0.1	2.3	8.0	.	.	.	.	.
COc1cc(CN(CC2CCCO2)C(=O)c2cccs2)cc(OC)c1OC (stereo not drawn)	14.3	0.5	2.5	-2.7	77.6*	12.2	-5.0	-6.3	-7.9	2.0	6.0
COC(=O)NN=Cc1cc(Cl)c(OCc2ccc(F)cc2)c(OC)c1	.	2.9	.	.	.	.	.	.	.	.	.
COc1ccc(/C=C2\OC(=O)c3c(OC)cccc32)cc1OC	-486.8	-99.6	-23.4	47.4	45.4	61.7*	3.4	12.0	83.5*	61.4*	13.7
CCOC(=O)N1CCN(C(=O)c2noc3c2COc2ccccc2-3)CC1	-3.3	1.0	2.3	42.9	53.7*	60.9*	43.5	38.0	77.6*	75.1*	24.8
Fc1ccc(/C=N/Nc2nccnc2Cl)cc1	-144.6	.	2.0	86.3*	94.3*	93.1*	92.8*	93.3*	99.7*	96.3*	92.3*
O=C(NC1=NCCS1)c1ccc(Cl)c(Cl)c1	27.4	-0.8	0.2	43.2	59.9*	69.5*	10.9	63.0*	49.2	64.6*	8.8
SMILES	SENP8 block-1	UCH37 DUB inh	SENP1 FRET inh	SENP8 block-2	SENP7 inh	SENP6 inh	SENP8 conf	SENP6 conf	SENP7 confirm	Casp3 select	Luc interf
O=C(N/N=C/c1ccccc1)c1[nH]ncc1Br	6.0	.	0.2	86.0*	94.9*	91.4*	88.9*	88.0*	98.2*	94.8*	39.6
COc1cc(C=NNc2nc(Nc3ccc(C)cc3)nc(-n3nc(C)cc3C)n2)cc(OC)c1OC	.	-20.2	.	.	.	.	.	.	.	.	.
C=CCN1C(=O)C(Cc2ccc(OC)cc2)SC1=NN=Cc1cccs1 (stereo not drawn)	.	-4.2	.	.	.	.	.	.	.	.	.
CCC(=O)NC(c1ccc(C)cc1)c1ccc2cccnc2c1O (stereo not drawn)	5.9	.	-0.3	5.4	4.9	-6.2	.	.	.	.	.
CCOc1ccc(C=NNC(=S)NC2CC3C=CC2C3)cc1 (stereo not drawn)	.	2.9	.	.	.	.	.	.	.	.	.
CCCC(=O)Nc1ccc(NC(=O)c2cc3ccccc3o2)c(OC)c1	-22.1	-92.6	-2.2	2.3	54.5*	29.5	7.9	5.7	26.8	18.6	7.2
N#CCC(=O)Nc1nc(-c2ccc3c(c2)OCCO3)cs1	-1.0	4.9	-24.0	81.7*	60.5*	89.4*	52.9*	67.4*	88.8*	67.8*	39.8
O=C(O)c1ccc(NC2=C/C(=N/S(=O)(=O)c3ccccc3)c3ccccc3C2=O)cc1	60.8*	.	2.2	87.3*	59.7*	92.8*	95.2*	98.0*	92.5*	19.2	7.4
O=C(O)c1cc(O)c2c(c1)C(=O)c1cc(O)cc(O)c1C2=O	2.8	16.1	4.2	28.3	-5.8	51.9*	67.0*	60.0*	84.3*	23.3	72.1*
c1ccc(-c2csc(Nc3ccccn3)n2)cc1	21.4	2.1	1.6	93.6*	97.6*	95.5*	-11.2	95.7*	101.5*	81.8*	79.0*
O=C(O)c1cccc(Nc2ccnc(Nc3cccc(C(=O)O)c3)n2)c1	19.4	4.6	2.0	90.2*	97.6*	93.6*	96.5*	98.0*	101.9*	95.1*	77.1*
Clc1ccccc1COc1ccc(C=Nn2cnnc2)cc1	.	1.8	.	.	.	.	.	.	.	.	.
O=C(NC(=S)Nc1cccc(CO)c1)c1ccc(-c2ccccc2)cc1	6.0	5.4	0.8	26.8	9.6	55.8*	5.5	-2.4	14.6	3.8	-1.0
